Holding throughout (format): functional, cell-based
One assay has as its system P388. As to the kind of experiment: Growth inhibition of P388-D1 (murine leukemia) cell line. The settings on record: Mus musculus. In a few lines:
(§1)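 Cells from ATCC, grown in RPMI 1640 with 10% fetal calf serum. Compounds dissolved in DMSO, diluted in Earle's balanced salt solution then medium, 2-fold serial dilutions, each in triplicate versus triplicate drug-free controls. 2.5 × 10^3 cells per well, 72 h at 37 °C, 5% CO2. MTT added for 90 min, DMSO solubilization, absorbance at 570 nm. IC50 = 50% absorbance reduction versus control, by linear regression of dose-response curves.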

Another assay deals with A549. As to the kind of experiment: Growth inhibition of A549 (human lung carcinoma) cell line. In a few lines:
as §1

The test system of the next assay is HT-29. Description: Growth inhibition of HT-29 (human colon adenocarcinoma) cell line. The method, boiled down: as §1

Values after ≈ are worked out from the molar mass of the structure shown. Some results are limits rather than exact numbers.

As to `COc1cc([C@@H]2c3cc4c(cc3[C@H](O)[C@H]3COC(=O)[C@H]23)OCO4)cc(OC)c1OC` [PODOFILOX], the values for the 50% inhibitory concentration (IC50) in the assay with P388, in the assay with A549 and in the assay with HT-29 were 0.0013 µg/mL (≈ 0.00314 µM), 0.0043 µg/mL (≈ 0.0104 µM) and 0.0043 µg/mL (≈ 0.0104 µM), respectively.
Turning to `COc1cc(C2CC(=O)c3cc4c(cc32)OCO4)cc(OC)c1OC` (stereo not given), the results for the half-maximal inhibitory concentration (IC50) with P388, in the assay with A549 and with HT-29 were 1.1 µg/mL (≈ 3.21 µM), 2.9 µg/mL (≈ 8.47 µM) and 2.9 µg/mL (≈ 8.47 µM), respectively.
As for `COC(=O)[C@@]12CCO[C@@H]1c1cc3c(cc1[C@H]2c1cc(OC)c(O)c(OC)c1)OCO3`, the values for the concentration for half-maximal inhibition (IC50) in the assay with P388, in the assay with A549 and in the assay with HT-29 were 43 µg/mL (≈ 104 µM), above 50 µg/mL and above 50 µg/mL, respectively.
In the case of `COc1cc([C@@H]2c3cc4c(cc3[C@]3(CO)COC(=O)[C@H]23)OCO4)cc(OC)c1O`, the IC50 with P388 turned out to be 8 µg/mL (≈ 20 µM); with A549 it was 12.5 µg/mL (≈ 31.2 µM); with HT-29, 12.2 µg/mL (≈ 30.5 µM).
Regarding `COc1cc(C2CC(=O)c3cc4c(cc32)OCO4)cc(OC)c1O` (stereo not given), the concentration for half-maximal inhibition (IC50) came to 1.7 µg/mL (≈ 5.18 µM) with P388, 19.4 µg/mL (≈ 59.1 µM) in the assay with A549 and 19.2 µg/mL (≈ 58.5 µM) in the assay on HT-29.
Take `COc1cc([C@H]2C[C@@H](O)c3cc4c(cc32)OCO4)cc(OC)c1OC`: the results for the half-inhibitory concentration (IC50) in the assay on P388, with A549 and in the assay on HT-29 were 0.014 µg/mL (≈ 0.0407 µM), 0.038 µg/mL (≈ 0.11 µM) and 0.032 µg/mL (≈ 0.0929 µM), respectively.
Take `COc1cc([C@H]2C[C@H](OC3CCCCC3)c3cc4c(cc32)OCO4)cc(OC)c1O`: the 50% inhibitory concentration (IC50) in the assay on P388 is 6.6 µg/mL (≈ 16 µM); in the assay on A549 it was 9.7 µg/mL (≈ 23.5 µM); with HT-29, 8.6 µg/mL (≈ 20.8 µM).
As for `COc1cc([C@H]2C[C@@H](O)c3cc4c(cc32)OCO4)cc(OC)c1O`, the IC50 is 0.53 µg/mL (≈ 1.6 µM) with P388, 0.76 µg/mL (≈ 2.3 µM) with A549 and 2.1 µg/mL (≈ 6.36 µM) in the assay with HT-29.
As for `COc1cccc2c1C(=O)c1c(O)c3c(c(O)c1C2=O)C[C@@](O)(C(=O)CO)C[C@@H]3O[C@H]1C[C@H](N)[C@H](O)[C@H](C)O1` [DOXORUBICIN], the IC50 was found to be 0.017 µg/mL (≈ 0.0313 µM) in the assay with P388, 0.053 µg/mL (≈ 0.0975 µM) with A549 and 0.11 µg/mL (≈ 0.202 µM) in the assay with HT-29.
Regarding `COc1cc([C@H]2C[C@@H](OC3CCCCC3)c3cc4c(cc32)OCO4)cc(OC)c1O`, the IC50 worked out at 7.9 µg/mL (≈ 19.2 µM) in the assay with P388, 12 µg/mL (≈ 29.1 µM) in the assay on A549 and 10.3 µg/mL (≈ 25 µM) in the assay with HT-29.
On to `COc1cc([C@@H]2c3cc4c(cc3[C@H](O)[C@@]23CCOC3=O)OCO4)cc(OC)c1O`, for which the half-inhibitory concentration (IC50) with P388, with A549 and in the assay on HT-29 was above 50 µg/mL each time.
Regarding `COc1cc([C@H]2C[C@H](OC(C)(C)C)c3cc4c(cc32)OCO4)cc(OC)c1O`, the figures for the IC50 in the assay on P388, in the assay with A549 and in the assay with HT-29 were 7.1 µg/mL (≈ 18.4 µM), 31.3 µg/mL (≈ 81 µM) and 28.8 µg/mL (≈ 74.5 µM), respectively.
Taken in the same sequence, the figures for `COc1cc([C@H]2C[C@H](OC)c3cc4c(cc32)OCO4)cc(OC)c1O` were 8.1 µg/mL (≈ 23.5 µM), 46.9 µg/mL (≈ 136 µM) and 41.5 µg/mL (≈ 121 µM).
Regarding `COc1cc([C@@H]2c3cc4c(cc3[C@]3(CO)COC(=O)[C@H]23)OCO4)cc(OC)c1OC`, the results for the half-maximal inhibitory concentration (IC50) with P388, in the assay on A549 and in the assay with HT-29 were 0.59 µg/mL (≈ 1.42 µM), 1.2 µg/mL (≈ 2.9 µM) and 1.2 µg/mL (≈ 2.9 µM), respectively.
As for `COc1cc([C@@H]2c3cc4c(cc3[C@@H](O)[C@@]23CCOC3=O)OCO4)cc(OC)c1O`, the IC50 in the assay on P388 is 16.8 µg/mL (≈ 42 µM); with A549 it was 48.2 µg/mL (≈ 120 µM); in the assay on HT-29 it was above 50 µg/mL.
Turning to `COc1cc([C@@H]2c3cc4c(cc3[C@H](O)[C@@]23CCOC3=O)OCO4)cc(OC)c1OC`, the values for the IC50 in the assay on P388, in the assay with A549 and with HT-29 were 2.5 µg/mL (≈ 6.03 µM), 5.1 µg/mL (≈ 12.3 µM) and 5.3 µg/mL (≈ 12.8 µM), respectively.
In the same order, the values of `COc1cc([C@H]2C[C@@H](OC)c3cc4c(cc32)OCO4)cc(OC)c1O` are 0.57 µg/mL (≈ 1.66 µM), 1.1 µg/mL (≈ 3.19 µM) and 3.2 µg/mL (≈ 9.29 µM).
Taken in the same sequence, the figures for `COC(=O)[C@@]12CCO[C@@H]1c1cc3c(cc1[C@H]2c1cc(OC)c(OC)c(OC)c1)OCO3` were 5.7 µg/mL (≈ 13.3 µM), 11.9 µg/mL (≈ 27.8 µM) and 17.4 µg/mL (≈ 40.6 µM).
Regarding `COc1cc([C@@H]2c3cc4c(cc3[C@@H](O[C@@H]3O[C@@H]5CO[C@@H](C)O[C@H]5[C@H](O)[C@H]3O)[C@H]3COC(=O)[C@H]23)OCO4)cc(OC)c1O` [ETOPOSIDE], the IC50 in the assay with P388 turned out to be 0.063 µg/mL (≈ 0.107 µM); in the assay on A549, 1.03 µg/mL (≈ 1.75 µM); in the assay with HT-29, 1.7 µg/mL (≈ 2.89 µM).
Consider `COc1cc([C@H]2C[C@H](O)c3cc4c(cc32)OCO4)cc(OC)c1O`, for which the IC50 stood at 4.2 µg/mL (≈ 12.7 µM) with P388, 9.9 µg/mL (≈ 30 µM) in the assay on A549 and 12 µg/mL (≈ 36.3 µM) in the assay with HT-29.

Broadly, the IC50 is the concentration that gives 50% inhibition.

Values taken from ChEMBL document CHEMBL1125649, “Synthesis and antitumor activity of structural analogues of the epipodophyllotoxins” (J Med Chem, 1991).
